Columns and labels:
[1] = tested on: SK-MES-1; test: Tested in vitro for anticancer activity against SK-MES-1 cells; assay type: functional, cell-based; conditions: Homo sapiens
[2] = tested on: MCF7; test: Tested in vitro for anticancer activity against MCF-7 cells; assay type: functional, cell-based; conditions: Homo sapiens
[3] = tested on: Human immunodeficiency virus 1; test: (§1) Tested in vitro for anti HIV-1 activity against PBM cells; assay type: functional; conditions: Human immunodeficiency virus 1, PBMC
[4] = Tested in vitro for cytotoxicity against PBM cells; assay type: functional, cell-based; conditions: Homo sapiens, PBMC
[5] = tested on: SK-MEL-28; test: The compound was tested in vitro for anticancer activity against SK-MEL-28 cells; assay type: functional, cell-based; conditions: Homo sapiens
Outline: (§2)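 Growth inhibition in human or rat tumour cell lines. Cells cultured with drug in 96-well plates for 5 days (LNCaP, SK-MES-1), 4 days (CEM, MCF-7, SK-MEL-28, HepG2, 9L) or 3 days (PC-3). Solvent-exposed untreated cells served as negative control. Viable, actively metabolizing cells were read by MTT assay. DMSO stocks (40 mM) were diluted in growth medium. IC50 in μM.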

[6] = tested on: Human immunodeficiency virus 1; test: as §1; assay type: functional, organism-based; conditions: Human immunodeficiency virus 1, PBMC
[7] = tested on: LNCaP; test: Tested in vitro for anticancer activity against LNCaP cells; assay type: functional, cell-based; conditions: Homo sapiens
[8] = tested on: Vero; test: Tested in vitro for cytotoxicity against Vero cells; assay type: functional, cell-based; conditions: Chlorocebus sabaeus
[9] = tested on: HepG2; test: Tested in vitro for anticancer activity against HepG2 cells; assay type: functional, cell-based; conditions: Homo sapiens
[10] = tested on: CCRF-CEM; test: Tested in vitro for anticancer activity against CEM cells; assay type: functional, cell-based; conditions: Homo sapiens
[11] = tested on: SK-MEL-28; test: Tested in vitro for anticancer activity against SK-MEL-28 cells; assay type: functional, cell-based; conditions: Homo sapiens
[12] = tested on: PC-3; test: Tested in vitro for anticancer activity against PC-3 cells; assay type: functional, cell-based; conditions: Homo sapiens
[13] = molecular target: Human immunodeficiency virus type 1 reverse transcriptase (Human immunodeficiency virus 1, UniProt Q72547); test: (§3) The compound was tested for inhibitory activity against Recombinant HIV-1 reverse transcriptase
Outline: (§4)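 Extension assay with HIV-1 p66/51 heterodimer RT (1 unit) and r(I)n·(dC)12-18 template-primer (0.05 units/mL). Buffer: Tris-HCl pH 8.0, KCl, MgCl2, DTT, 100 μg/mL BSA, 1 μM [3H]dCTP. Incubated 1 h at 37 °C, stopped with cold 10% TCA/0.05% sodium pyrophosphate for 30 min at 4 °C. Precipitate filter-harvested and counted by beta counting. 3TC-TP served as positive control.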

[14] = tested on: 9L; test: Tested in vitro for anticancer activity against 9L cells; assay type: functional, cell-based; conditions: Rattus norvegicus; outline: as §2
[15] = molecular target: Human immunodeficiency virus type 1 reverse transcriptase (Human immunodeficiency virus 1) (UniProt Q72547); test: as §3; outline: as §4
[16] = tested on: 9L; test: The compound was tested in vitro for anticancer activity against 9L cells; assay type: functional, cell-based; conditions: Rattus norvegicus; outline: as §2

Compound: Cc1cn([C@H]2C[C@H](N=[N+]=[N-])[C@@H](CO)O2)c(=O)[nH]c1=O [ZIDOVUDINE]
- IC50 [1]: > 100 µM
- IC50 [2]: > 10 µM
- EC90 [3]: 0.02 µM
- IC50 [4]: > 100 µM
- IC50 [5]: > 10 µM
- EC50 [6]: 0.002 µM

Compound: Nc1nc(=O)n([C@H]2C=C[C@@H](CO)O2)cc1F [DEXELVUCITABINE]
- IC50 [1]: > 100 µM
- IC50 [2]: > 100 µM
- IC50 [7]: > 100 µM
- EC90 [3]: 0.77 µM
- IC50 [8]: > 100 µM
- IC50 [4]: > 100 µM
- IC50 [9]: > 100 µM
- IC50 [10]: > 100 µM
- EC50 [6]: 0.046 µM
- IC50 [11]: > 100 µM
- IC50 [12]: > 10 µM

Compound: Nc1nc(=O)n(C2C=CC(CO)C2)cc1F (stereo not given)
- EC90 [3]: 71 µM
- IC50 [8]: > 100 µM
- IC50 [4]: > 100 µM
- IC50 [10]: > 100 µM
- EC50 [6]: 8.2 µM

Compound: Nc1ccc([C@@H]2CS[C@H](OP(=O)(O)OP(=O)(O)OP(=O)(O)O)O2)c(=O)[nH]1
- IC50 [13]: 3.6 µM

Compound: Nc1nc(=O)n([C@H]2C=C[C@@H](CO)O2)cc1I
- IC50 [1]: > 100 µM
- IC50 [2]: > 100 µM
- IC50 [7]: > 100 µM
- EC90 [3]: > 10 µM
- IC50 [8]: > 100 µM
- IC50 [4]: 98.3 µM
- IC50 [9]: > 100 µM
- IC50 [10]: 107 µM
- EC50 [6]: > 10 µM
- IC50 [11]: > 100 µM
- IC50 [12]: > 100 µM

Compound: C[C@@H]1C[C@@H]([C@H](O)CC2CC(=O)NC(=O)C2)C(=O)[C@@H](C)C1 [CYCLOHEXIMIDE]
- IC50 [1]: 2.7 µM
- IC50 [2]: 1.5 µM
- IC50 [14]: 0.2 µM
- IC50 [7]: 1.2 µM
- IC50 [8]: 1.2 µM
- IC50 [4]: 2.1 µM
- IC50 [9]: 2.5 µM
- IC50 [10]: 0.12 µM
- IC50 [11]: 1 µM
- IC50 [12]: 3.5 µM

Compound: Nc1ccn(C2C=CC(COP(=O)(O)OP(=O)(O)OP(=O)(O)O)C2)c(=O)n1 (racemic)
- IC90 [15]: 3.4 µM
- IC50 [13]: 0.38 µM

Compound: Nc1nc(=O)n([C@@H]2C=C[C@H](CO)O2)cc1F [ELVUCITABINE]
- IC50 [1]: 99.1 µM
- IC50 [2]: 82.8 µM
- IC50 [7]: 55.2 µM
- EC90 [3]: 0.16 µM
- IC50 [8]: 9.4 µM
- IC50 [4]: 12.9 µM
- IC50 [9]: 118 µM
- IC50 [10]: 0.46 µM
- EC50 [6]: 0.034 µM
- IC50 [11]: > 100 µM
- IC50 [12]: > 100 µM

Compound: CCCC(=O)OC[C@@H]1C=C[C@H](n2cc(F)c(N)nc2=O)O1
- IC50 [1]: > 100 µM
- IC50 [2]: > 100 µM
- IC50 [14]: > 100 µM
- IC50 [7]: > 100 µM
- EC90 [3]: 0.61 µM
- IC50 [8]: > 100 µM
- IC50 [4]: > 100 µM
- IC50 [9]: > 100 µM
- IC50 [10]: > 100 µM
- EC50 [6]: 0.15 µM
- IC50 [11]: > 100 µM
- IC50 [12]: > 100 µM

Compound: Nc1ccc([C@@H]2CS[C@H](OP(=O)(O)OP(=O)(O)OP(=O)(O)O)O2)c(O)n1
- IC90 [15]: 29.8 µM

Compound: CCCCC(=O)OC[C@@H]1C=C[C@H](n2cc(F)c(N)nc2=O)O1
- IC50 [1]: > 100 µM
- IC50 [2]: > 100 µM
- IC50 [7]: > 100 µM
- EC90 [3]: 0.34 µM
- IC50 [8]: > 100 µM
- IC50 [4]: > 100 µM
- IC50 [9]: > 100 µM
- IC50 [10]: 124 µM
- EC50 [6]: 0.056 µM
- IC50 [11]: > 100 µM
- IC50 [12]: > 100 µM

Compound: Nc1nc(=O)n([C@@H]2C=C[C@@H](CO)O2)cc1F
- IC50 [1]: > 100 µM
- IC50 [2]: > 100 µM
- IC50 [14]: > 100 µM
- IC50 [7]: > 100 µM
- EC90 [3]: 70 µM
- IC50 [8]: > 100 µM
- IC50 [4]: > 100 µM
- IC50 [9]: > 100 µM
- IC50 [10]: > 100 µM
- EC50 [6]: 20 µM
- IC50 [11]: > 100 µM
- IC50 [12]: > 100 µM

Compound: Nc1nc(=O)n([C@H]2C=C[C@@H](CO)O2)cc1Br
- IC50 [1]: > 100 µM
- IC50 [2]: > 100 µM
- IC50 [7]: > 100 µM
- EC90 [3]: > 10 µM
- IC50 [8]: > 100 µM
- IC50 [4]: 91.6 µM
- IC50 [9]: > 100 µM
- IC50 [10]: 42.5 µM
- EC50 [6]: > 10 µM
- IC50 [11]: > 100 µM
- IC50 [12]: > 100 µM

Compound: O=c1[nH]c(=O)n([C@@H]2C=C[C@@H](CO)O2)cc1F
- IC50 [1]: 10 µM
- IC50 [2]: 67.3 µM
- IC50 [7]: 85.8 µM
- EC90 [3]: 23 µM
- IC50 [8]: 3 µM
- IC50 [4]: 47.4 µM
- IC50 [16]: 2.4 µM
- IC50 [9]: 37.1 µM
- IC50 [10]: 11.4 µM
- EC50 [6]: 7.5 µM
- IC50 [11]: 9.8 µM
- IC50 [12]: > 100 µM

Compound: O=c1[nH]cc(F)c(=O)[nH]1 [FLUOROURACIL]
- IC50 [1]: 13.1 µM
- IC50 [2]: 41 µM
- IC50 [14]: 1 µM
- IC50 [7]: > 100 µM
- IC50 [8]: 6.81 µM
- IC50 [4]: 5 µM
- IC50 [9]: 37.9 µM
- IC50 [10]: 90.5 µM
- IC50 [11]: 4.5 µM
- IC50 [12]: > 100 µM

Compound: CC(=O)OC[C@@H]1C=C[C@H](n2cc(F)c(N)nc2=O)O1
- IC50 [1]: > 100 µM
- EC90 [3]: 0.4 µM
- IC50 [8]: > 100 µM
- IC50 [4]: > 100 µM
- IC50 [9]: > 100 µM
- IC50 [10]: > 100 µM
- EC50 [6]: 0.13 µM
- IC50 [11]: > 100 µM
- IC50 [12]: > 100 µM

Compound: CC(=O)Nc1nc(=O)n([C@H]2C=C[C@@H](CO)O2)cc1F
- IC50 [1]: 84.6 µM
- IC50 [2]: 62.9 µM
- IC50 [7]: > 100 µM
- EC90 [3]: 6 µM
- IC50 [8]: 103 µM
- IC50 [4]: > 100 µM
- IC50 [9]: > 100 µM
- IC50 [10]: 14.7 µM
- EC50 [6]: 1 µM
- IC50 [11]: 108 µM
- IC50 [12]: > 100 µM

Compound: O=c1[nH]c(=O)n([C@@H]2C=C[C@H](CO)O2)cc1F
- IC50 [1]: 4.6 µM
- IC50 [2]: 15.8 µM
- IC50 [14]: 1.9 µM
- IC50 [7]: 57.2 µM
- EC90 [3]: 3 µM
- IC50 [8]: 32 µM
- IC50 [4]: 2.3 µM
- IC50 [9]: 35.4 µM
- IC50 [10]: 12.9 µM
- EC50 [6]: 0.26 µM
- IC50 [11]: 7.45 µM
- IC50 [12]: 83.4 µM

Compound: Nc1nc(=O)n([C@H]2C=C[C@@H](COP(=O)(O)OP(=O)(O)OP(=O)(O)O)C2)cc1F (racemic)
- IC90 [15]: 2.2 µM
- IC50 [13]: 0.27 µM

Compound: Nc1nc(=O)n(C2C=CC(COP(=O)(O)OP(=O)(O)OP(=O)(O)O)C2)cc1F (racemic)
- IC90 [15]: 4 µM
- IC50 [13]: 0.4 µM

Compound: Nc1ccn(C2C=CC(CO)C2)c(=O)n1 (stereo not given)
- EC90 [3]: 59.9 µM
- IC50 [8]: > 100 µM
- IC50 [4]: > 100 µM
- IC50 [10]: > 100 µM
- EC50 [6]: 9 µM

Compound: CCCNc1nc(=O)n([C@H]2C=C[C@@H](CO)O2)cc1F
- IC50 [1]: > 100 µM
- IC50 [2]: > 100 µM
- IC50 [7]: > 100 µM
- EC90 [3]: > 100 µM
- IC50 [8]: > 100 µM
- IC50 [4]: 34.7 µM
- IC50 [9]: > 100 µM
- IC50 [10]: > 100 µM
- EC50 [6]: > 100 µM
- IC50 [11]: > 100 µM
- IC50 [12]: > 100 µM

Compound: O=C1NC(O)C(F)=CN1[C@H]1C=C[C@@H](CO)O1 (stereo not given in full)
- IC50 [1]: 4.2 µM
- IC50 [2]: 54.1 µM
- IC50 [14]: 1.2 µM
- IC50 [7]: 67.8 µM
- EC90 [3]: 23 µM
- IC50 [8]: 7.9 µM
- IC50 [4]: 32.2 µM
- IC50 [9]: 59.3 µM
- IC50 [10]: 9.1 µM
- EC50 [6]: 7.9 µM
- IC50 [11]: 21.7 µM
- IC50 [12]: 63 µM
